Columns and labels:
Format in all cases: functional
[1] = test system: BT-549; test: Cytotoxicity against human BT549 cells after 48 hrs by SRB assay; settings: BT-549, 48 h
Summary of the method: (§1)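 NCI 60-cell-line screen. Cells preincubated 24 h at 37 °C, 5% CO2; time-zero plates TCA-fixed. Compounds dissolved in DMSO and tested at five concentrations (100, 10, 1.0, 0.1, 0.01 µM) for 48 h continuous exposure. Adherent cells fixed with cold TCA (10% final), then SRB stained; absorbance at 515 nm. GI50, TGI and LC50 calculated from growth relative to time-zero and untreated controls.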

[2] = test system: NCI-H460; test: Cytotoxicity against human NCI-H460 cells after 48 hrs by SRB assay; settings: NCI-H460, 48 h; summary of the method: as §1
[3] = test system: ACHN; test: Cytotoxicity against human ACHN cells after 48 hrs by SRB assay; settings: for CC50: read-out: LC50 (the source's name); summary of the method: as §1
[4] = test system: SK-OV-3; test: Cytotoxicity against human SKOV3 cells after 48 hrs by SRB assay; settings: SK-OV-3, 48 h; summary of the method: as §1
[5] = test system: MDA-MB-231; test: Cytotoxicity against human MDA-MB-231 cells after 48 hrs by SRB assay; settings: MDA-MB-231, 48 h; summary of the method: as §1
[6] = test system: OVCAR-4; test: Cytotoxicity against human OVCAR4 cells after 48 hrs by SRB assay; settings: OVCAR-4, 48 h; summary of the method: as §1
[7] = test system: Plasmodium falciparum; test: Antimalarial activity against Plasmodium falciparum NF54 infected in human serum at 20 ug/ml after 48 hrs by fluorometric method
Summary of the method: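 Asynchronous P. falciparum NF54 at 1.5–2% parasitemia, 5% hematocrit in RPMI with 10% human serum, exposed 48 h at 37 °C under 90% N2/5% CO2/5% O2 at the stated concentration; parasite DNA stained with ethidium bromide after proteinase K lysis; viability % = (Flu treated − medium)/(Flu untreated − medium) ×100; triplicate.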

[8] = test system: NCI/ADR-RES; test: Cytotoxicity against human NCI/ADR-RES cells after 48 hrs by SRB assay; settings: for CC50: read-out: LC50 (the source's name); summary of the method: as §1
[9] = test system: OVCAR-5; test: Cytotoxicity against human OVCAR5 cells after 48 hrs by SRB assay; settings: OVCAR-5, 48 h; summary of the method: as §1
[10] = test system: SK-MEL-5; test: Cytotoxicity against human SK-MEL-5 cells after 48 hrs by SRB assay; settings: SK-MEL-5, 48 h; summary of the method: as §1
[11] = test system: A498; test: Cytotoxicity against human A498 cells after 48 hrs by SRB assay; settings: A498, 48 h; for CC50: read-out: LC50 (the source's name); summary of the method: as §1
[12] = test system: SR; test: Cytotoxicity against human SR cells after 48 hrs by SRB assay
Summary of the method: (§2)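 NCI 60-cell screen. Cells grew 24 h (37 °C, 5% CO2) before compound was added. Compounds were in DMSO and diluted in medium with gentamicin, then tested at five levels (100, 10, 1.0, 0.1, 0.01 µM) with 48 h continuous exposure. Adherent cells were fixed with TCA (10% final) and stained with 0.4% SRB, absorbance read at 515 nm. A time-zero plate was included. LC50 is the concentration giving 50% loss of protein relative to time zero.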

[13] = test system: SF-539; test: Cytotoxicity against human SF539 cells after 48 hrs by SRB assay; settings: SF-539, 48 h; for CC50: read-out: LC50 (the source's name); summary of the method: as §1
[14] = test system: M14; test: Cytotoxicity against human M14 cells after 48 hrs by SRB assay; settings: M14, 48 h; for CC50: read-out: LC50 (the source's name); summary of the method: as §1
[15] = test system: MDA-MB-468; test: Cytotoxicity against human MDA-MB-468 cells after 48 hrs by SRB assay; settings: MDA-MB-468, 48 h; summary of the method: as §1
[16] = test system: SF-295; test: Cytotoxicity against human SF295 cells after 48 hrs by SRB assay; settings: SF-295, 48 h; summary of the method: as §1
[17] = test system: MCF7; test: Cytotoxicity against human MCF7 cells after 48 hrs by SRB assay; settings: MCF7, 48 h; for CC50: read-out: LC50 (the source's name); summary of the method: as §1
[18] = test system: MOLT-4; test: Cytotoxicity against human MOLT4 cells after 48 hrs by SRB assay; settings: MOLT-4, 48 h; summary of the method: as §1
[19] = test system: 786-0; test: Cytotoxicity against human 786-0 cells after 48 hrs by SRB assay; settings: 786-0, 48 h; summary of the method: as §1
[20] = test system: NCI-H522; test: Cytotoxicity against human NCI-H522 cells after 48 hrs by SRB assay; settings: NCI-H522, 48 h; for CC50: read-out: LC50 (the source's name); summary of the method: as §1
[21] = test system: DU-145; test: Cytotoxicity against human DU145 cells after 48 hrs by SRB assay; settings: DU-145, 48 h; summary of the method: as §1
[22] = test system: NCI-H23; test: Cytotoxicity against human NCI-H23 cells after 48 hrs by SRB assay; settings: NCI-H23, 48 h; for CC50: read-out: LC50 (the source's name); summary of the method: as §1
[23] = test system: HL-60(TB); test: Cytotoxicity against human HL-60(TB) cells after 48 hrs by SRB assay; settings: HL-60, 48 h; for CC50: read-out: LC50 (the source's name); summary of the method: as §1
[24] = test system: SNB-75; test: Cytotoxicity against human SNB75 cells after 48 hrs by SRB assay; settings: SNB-75, 48 h; summary of the method: as §2
[25] = test system: HCT-15; test: Cytotoxicity against human HCT15 cells after 48 hrs by SRB assay; settings: HCT-15, 48 h; summary of the method: as §1
[26] = test system: U-251; test: Cytotoxicity against human U251 cells after 48 hrs by SRB assay; settings: U-251, 48 h; for CC50: read-out: LC50 (the source's name); summary of the method: as §2
[27] = test system: UO-31; test: Cytotoxicity against human UO31 cells after 48 hrs by SRB assay; settings: UO-31, 48 h; summary of the method: as §2
[28] = test system: Malme-3M; test: Cytotoxicity against human MALME-3M cells after 48 hrs by SRB assay; summary of the method: as §1
[29] = test system: Hs-578T; test: Cytotoxicity against human Hs578T cells after 48 hrs by SRB assay; summary of the method: as §1
[30] = test system: HCT-116; test: Cytotoxicity against human HCT116 cells after 48 hrs by SRB assay; settings: HCT-116, 48 h; summary of the method: as §1
[31] = test system: MDA-MB-435; test: Cytotoxicity against human MDA-MB-435 cells after 48 hrs by SRB assay; settings: MDA-MB-435, 48 h; summary of the method: as §1
[32] = test system: OVCAR-3; test: Cytotoxicity against human OVCAR3 cells after 48 hrs by SRB assay; settings: OVCAR-3, 48 h; summary of the method: as §1
[33] = test system: CCRF-CEM; test: Cytotoxicity against human CCRF-CEM cells after 48 hrs by SRB assay; summary of the method: as §1
[34] = test system: PC-3; test: Cytotoxicity against human PC3 cells after 48 hrs by SRB assay; settings: PC-3, 48 h; summary of the method: as §1

## O=CN1N=C(c2cccc(Nc3ccnc4cc(Cl)ccc34)c2)CC1c1ccccc1 (configuration not stated)
[1]
  GI50: 0.21 µM
  LC50 (50% net cell kill vs time zero): 30.9 µM
[2]
  GI50: 0.41 µM
  LC50: > 100 µM
[3]
  GI50: 0.86 µM
  CC50: > 100 µM
[4]
  GI50: 0.33 µM
  LC50 (concentration killing 50% of cells): > 100 µM
[5]
  GI50: 1.15 µM
  LC50 (concentration killing 50% of cells present at time zero): > 100 µM
[6]
  GI50: 0.56 µM
  LC50: > 100 µM
[7]
  inhibition at 20 µg/mL: 0%
[8]
  GI50: 0.29 µM
  CC50: > 100 µM
[9]
  GI50: 1.38 µM
  LC50: > 100 µM
[10]
  GI50: 0.29 µM
  LC50 (concentration killing 50% of cells present at time zero): 64.2 µM
[11]
  GI50: 0.23 µM
  CC50: > 100 µM
[12]
  GI50: 0.2 µM
  LC50: > 100 µM
[13]
  GI50: 0.31 µM
  CC50: 35.7 µM
[14]
  GI50: 0.33 µM
  CC50: > 100 µM
[15]
  GI50: 0.22 µM
  LC50: > 100 µM
[16]
  GI50: 0.37 µM
  LC50: 41.2 µM
[17]
  GI50: 0.34 µM
  CC50: > 100 µM
[18]
  GI50: 0.39 µM
  LC50: > 100 µM
[19]
  GI50: 0.59 µM
  LC50: > 100 µM
[20]
  GI50: 0.21 µM
  CC50: > 100 µM
[21]
  GI50: 0.44 µM
  LC50 (concentration killing 50% of cells): > 100 µM
[22]
  GI50: 0.61 µM
  CC50: > 100 µM
[23]
  GI50: 0.2 µM
  CC50: 4.56 µM
[24]
  GI50: 0.22 µM
  LC50 (50% net cell kill): > 100 µM
[25]
  GI50: 0.52 µM
  LC50 (concentration killing 50% of cells relative to time zero): > 100 µM
[26]
  GI50: 0.37 µM
  CC50: 5.07 µM
[27]
  GI50: 0.41 µM
  LC50: > 100 µM
[28]
  GI50: 0.37 µM
  LC50: > 100 µM
[29]
  GI50: 0.29 µM
  LC50 (50% net cell kill): > 100 µM
[30]
  GI50: 0.39 µM
  LC50: 4.75 µM
[31]
  GI50: 0.13 µM
  LC50: > 100 µM
[32]
  GI50: 0.28 µM
  LC50: 7.38 µM
[33]
  GI50: 0.37 µM
  LC50 (concentration killing 50% of cells relative to time zero): > 100 µM

## COc1cc(C2CC(c3cccc(Nc4ccnc5cc(Cl)ccc45)c3)=NN2C=O)cc(OC)c1OC (configuration not stated)
[1]
  GI50: 0.39 µM
  LC50 (50% net cell kill vs time zero): 4.61 µM
[2]
  GI50: 0.42 µM
  LC50: > 100 µM
[3]
  GI50: 1.27 µM
  CC50: > 100 µM
[4]
  GI50: 1.4 µM
  LC50 (concentration killing 50% of cells): > 100 µM
[5]
  GI50: 1.6 µM
  LC50 (concentration killing 50% of cells present at time zero): > 100 µM
[34]
  GI50: 1.46 µM
  LC50: > 100 µM
[6]
  GI50: 1.13 µM
  LC50: > 100 µM
[7]
  inhibition at 20 µg/mL: 24.6%
[8]
  GI50: 1.36 µM
  CC50: > 100 µM
[9]
  GI50: 4.32 µM
  LC50: > 100 µM
[10]
  GI50: 0.42 µM
  LC50 (concentration killing 50% of cells present at time zero): 23.5 µM
[11]
  GI50: 0.29 µM
  CC50: > 100 µM
[12]
  GI50: 0.34 µM
  LC50: > 100 µM
[13]
  GI50: 0.81 µM
  CC50: 55.5 µM
[14]
  GI50: 0.35 µM
  CC50: 57.5 µM
[15]
  GI50: 0.3 µM
  LC50: 23.3 µM
[16]
  GI50: 0.38 µM
  LC50: > 100 µM
[17]
  GI50: 0.37 µM
  CC50: > 100 µM
[18]
  GI50: 0.59 µM
  LC50: > 100 µM
[19]
  GI50: 0.84 µM
  LC50: 76.3 µM
[20]
  GI50: 0.75 µM
  CC50: > 100 µM
[21]
  GI50: 2.68 µM
  LC50 (concentration killing 50% of cells): > 100 µM
[22]
  GI50: 1.38 µM
  CC50: > 100 µM
[23]
  GI50: 0.26 µM
  CC50: 3.97 µM
[24]
  GI50: 0.38 µM
  LC50 (50% net cell kill): 51 µM
[25]
  GI50: 0.55 µM
  LC50 (concentration killing 50% of cells relative to time zero): > 100 µM
[26]
  GI50: 0.45 µM
  CC50: > 100 µM
[27]
  GI50: 1.3 µM
  LC50: > 100 µM
[28]
  GI50: 0.81 µM
  LC50: > 100 µM
[29]
  GI50: 0.68 µM
  LC50 (50% net cell kill): > 100 µM
[30]
  GI50: 0.4 µM
  LC50: 6.71 µM
[31]
  GI50: 0.22 µM
  LC50: > 100 µM
[32]
  GI50: 0.52 µM
  LC50: 6.06 µM
[33]
  GI50: 0.65 µM
  LC50 (concentration killing 50% of cells relative to time zero): > 100 µM

From ChEMBL document CHEMBL2417469, “Synthesis of novel analogs of 2-pyrazoline obtained from [(7-chloroquinolin-4-yl)amino]chalcones and hydrazine as potential antitumor and antimalarial agents” (Eur J Med Chem, 2013)
